For orientation: IC50 means the concentration that inhibits the measured activity by half.

Our source for the Activity, IC50 and Ratio values is ChEMBL document CHEMBL4732262, “Identification of two novel thiophene analogues as inducers of autophagy mediated cell death in breast cancer cells” (Bioorg Med Chem, 2021).

SMILES strings stand for the structures. Active and inactive are the calls of the source. The rule behind the calls is not given here.

The test system of experiment [1] is MDA-MB-231. As to the kind of experiment: Induction of apoptosis in human MDA-MB-231 cells assessed as necrotic cells at 2.5 uM after 24 hrs by annexin V-FITC/Propidium iodide staining based flow cytometric analysis (reference value: 0.65%). Format: functional.
The test system of experiment [2] is MCF7. Briefly: Induction of autophagy in human MCF7 cells assessed as increase in p62 degradation at 2.5 uM after 24 hrs in presence of chloroquine by Western blot analysis. In kind it is functional, cell-based. In outline: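 MCF7 cells were given 2.5 µM compound alone or combined with 50 µM chloroquine, with DMSO control, for 24 h. Lysates were immunoblotted for p62 and LC3, with GAPDH as loading control. Band intensities were quantified by infrared imaging. At least two independent experiments.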
(In general: Immunoblotting shows a protein as a band on a membrane.)

Experiment [3] has as its system MCF7. Briefly: Induction of apoptosis in human MCF7 cells assessed as increase in cell death at 2.5 uM after 24 hrs by EtBr/AO staining based fluorescence microscopic method. In kind it is functional. An outline of the steps: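 ~5 × 10^4 MCF7 cells on coverslips given 2.5 µM for 24 h, then PBS-washed and stained with 1:1 ethidium bromide/acridine orange (0.4 mg/ml each). Viewed by fluorescence microscopy, excitation 480 nm with a 515–530 nm barrier filter. Apoptotic, necrotic and viable cells scored from 200 cells per sample.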

Experiment [4] deals with MDA-MB-231. Briefly: Induction of apoptosis in human MDA-MB-231 cells assessed as early apoptotic cells at 2.5 uM after 24 hrs by annexin V-FITC/Propidium iodide staining based flow cytometric analysis (reference value: 1.54%). Format: functional.
Experiment [5] deals with MDA-MB-231. As to the kind of experiment: Induction of apoptosis in human MDA-MB-231 cells assessed as late apoptotic cells at 2.5 uM after 24 hrs by annexin V-FITC/Propidium iodide staining based flow cytometric analysis (reference value: 0.08%). In kind it is functional. A general note: A flow cytometer gives signals particle by particle.
Experiment [6] relates to MCF7. As to the kind of experiment: Induction of autophagy in human MCF7 cells assessed as increase in GABARAPL1 mRNA expression at 2.5 uM after 24 hrs by RT-PCR analysis. In kind it is functional, cell-based. An outline of the steps: (§1)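 MCF7 cells given 2.5 µM or DMSO for 24 h. Total RNA extracted with TRIzol and reverse-transcribed, then SYBR Green qPCR across 34 autophagy-regulatory genes (95 °C 10 min; 40 cycles of 95 °C 15 s and 60 °C 1 min). Relative expression by 2^-ΔΔCt against housekeeping genes and DMSO control, shown as log2. Two independent experiments.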

For experiment [7], the system named is MCF7. As to the kind of experiment: Induction of apoptosis in human MCF7cells assessed as reduction in size of cells at 2.5 uM by phase contrast microscopic method. Format: functional, cell-based. Conditions: time 6-24 hrs, TDE = time-dependent effect. In outline: (§2)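 ~5 × 10^4 cells in 6-well plates, either DMSO control or 2.5 µM. Morphology imaged at 0, 6, 12 and 24 h.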

The test system of the next experiment is MCF7 (Homo sapiens). Briefly: Induction of apoptosis in human MCF7 cells assessed as increase in cell death at 2.5 uM after 24 hrs by EtBr/AO staining based fluorescence microscopic method.
For experiment [8], the system named is MCF7. As to the kind of experiment: Induction of autophagy in human MCF7 cells assessed as increase in LC3-2 to LC3-1 protein ratio at 2.5 uM after 24 hrs by Western blot analysis. In kind it is functional, cell-based. In outline:
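MCF7 cells (~5 × 10^6) left untreated (DMSO control) or exposed to 2.5 µM compound for 24 h. Lysed in RIPA buffer, probed overnight at 4 °C, then given infrared-tagged secondary antibodies for 1 h at 37 °C and imaged by infrared scanning. LC3-II/I ratio and p62 taken by densitometry with GAPDH as loading control. Two independent experiments.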

Experiment [9] concerns MCF7. Briefly: Induction of autophagy in human MCF7 cells assessed as increase in p62 degradation level after 24 hrs by Western blot analysis. Format: functional, cell-based. The settings on record: dose 1.25-5 µM. In outline: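 Dose series in MCF7 cells (~5 × 10^6): 0, 1.25, 2.5 and 5 µM compound for 24 h, DMSO control. Lysates immunoblotted for p62 and LC3, GAPDH loading control, with infrared densitometry. At least two independent experiments.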

Experiment [10] relates to MCF7. As to the kind of experiment: Induction of autophagy in human MCF7 cells assessed as increase in ATG16L2 mRNA expression at 2.5 uM after 24 hrs by RT-PCR analysis. In kind it is functional, cell-based. In outline: as §1
Experiment [11] concerns MCF7. Briefly: Induction of autophagy in human MCF7 cells assessed as increase in BAD mRNA expression at 2.5 uM after 24 hrs by RT-PCR analysis. Format: functional, cell-based. An outline of the steps:
as §1

The subject of experiment [12] is MDA-MB-231. Briefly: Cytotoxicity against human MDA-MB-231 cells assessed as reduction in cell viability after 24 hrs by MTT assay. Format: functional, cell-based. Conditions: MDA-MB-231, 24 h. An outline of the steps:
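Cells seeded ~5 × 10^3 per well in 96-well plates, exposed to 0–40 µM for 24 h. MTT added at 0.5 mg/ml for 3 h, formazan dissolved in DMSO, absorbance read at 540 nm. IC50 taken from plotted curves. Duplicate wells, two independent repeats. MCF7 grown in DMEM, MDA-MB-231 in RPMI, both with 10% FBS at 37 °C and 5% CO2.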
In general terms: Tetrazolium dyes change colour on reduction, which living cells bring about.

The test system of experiment [13] is MCF7. As to the kind of experiment: Induction of autophagy in human MCF7 cells assessed as LC3-2 to LC3-1 protein ratio at 1.25 uM after 24 hrs by Western blot analysis (reference value: 0.22 to 0.8). Format: functional.
For experiment [14], the system named is MDA-MB-231. As to the kind of experiment: Induction of apoptosis in human MDA-MB-231 cells assessed as reduction in number of cells at 2.5 uM by phase contrast microscopic method. Format: functional, cell-based. The settings on record: time 6-24 hrs, TDE = time-dependent effect. An outline of the steps: as §2
The test system of experiment [15] is MCF7. As to the kind of experiment: Induction of apoptosis in human MCF7 cells assessed as increase in cleaved PARP level at 2.5 uM after r24 hrs by Western blot analysis. In kind it is functional, cell-based. Conditions: time 24.0 hrs. In outline:
(§3)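 MCF7 or MDA-MB-231 cells given 2.5 µM or DMSO for 24 h, then lysed in RIPA buffer. Immunoblots probed overnight at 4 °C, followed by infrared-labelled secondary antibody for 1 h at 37 °C. Bands imaged and quantified densitometrically, with GAPDH as loading control. Representative of two independent experiments.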

Experiment [16] has as its system MCF7. Briefly: Induction of apoptosis in human MCF7 cells assessed as change in Bak1 protein expression at 2.5 uM after 24 hrs by Western blot analysis. Format: functional, cell-based. In outline:
as §3

Experiment [17] has as its system MCF7. As to the kind of experiment: Induction of autophagy in human MCF7 cells assessed as LC3-2 to LC3-1 protein ratio at 5 uM after 24 hrs by Western blot analysis (reference value: 0.22 to 0.8). In kind it is functional.
For experiment [18], the system named is MCF7. As to the kind of experiment: Induction of autophagy in human MCF7 cells expressing mCherry-tagged p62 assessed as reduction in p62 expression at 2.5 uM after 24 hrs by live-cell confocal microscopic analysis. In kind it is functional, cell-based. In outline:
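MCF7 cells were co-transfected with GFP-LC3 and mCherry-p62 constructs. 24 h later they were exposed to 2.5 µM compound, 50 µM chloroquine or DMSO for a further 24 h. Nuclei were stained with Hoechst 33342 and cells imaged by live-cell confocal microscopy. Two independent experiments.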

Experiment [19] deals with MCF7. Briefly: Induction of apoptosis in human MCF7 cells assessed as necrotic cells at 2.5 uM after 24 hrs by annexin V-FITC/Propidium iodide staining based flow cytometric analysis (reference value: 1.22%). In kind it is functional.

`O=C1C(=O)c2ccsc2-c2ccccc21`: the Activity with MDA-MB-231 [1] was 43.5%; in the experiment on MDA-MB-231 [4], 11.9%; in the experiment with MDA-MB-231 [5], 10.9%; with MCF7 [7] it was “Tde”; with MCF7 [9], “Dose-dependent effect”; with MDA-MB-231 [14] it was “Tde”. Also, in the experiment on MCF7 [19], the Activity came out at 37.7%. For the same molecule, the outcome in the experiment with MCF7 [2] and in the experiment with MCF7 [16] was inactive. Besides, the outcome with MCF7 [3], with MCF7 [6], with MCF7 (Homo sapiens), in the experiment with MCF7 [8], in the experiment on MCF7 [10] and in the experiment with MCF7 [11] was Active. Moreover, the outcome in the experiment on MCF7 [15] and with MCF7 [18] was Active. Also, the IC50 in the experiment with MDA-MB-231 [12] worked out at 2600 nM. Moreover, the Ratio with MCF7 [13] was 10.2; in the experiment with MCF7 [17], 34.1.
With `O=C1C(=O)c2sccc2-c2ccccc21`, the Activity was 26.8% with MDA-MB-231 [1]; 24.7% in the experiment on MDA-MB-231 [4]; 14.9% in the experiment on MDA-MB-231 [5]; “Tde” in the experiment on MCF7 [7]; “Dose-dependent effect” in the experiment on MCF7 [9]; “Tde” in the experiment on MDA-MB-231 [14]. The Activity in the experiment with MCF7 [19] stood at 22.2%. In addition, the result in the experiment on MCF7 [2] and in the experiment on MCF7 [16] was inactive. Moreover, the result with MCF7 [3], in the experiment with MCF7 [6], in the experiment on MCF7 (Homo sapiens), in the experiment with MCF7 [8], with MCF7 [10] and with MCF7 [11] was Active. In addition, the result with MCF7 [15] and with MCF7 [18] was Active. Moreover, in the experiment with MDA-MB-231 [12], the IC50 was found to be 2960 nM. Besides, the Ratio turned out to be 0.53 in the experiment on MCF7 [13] and 11.4 in the experiment on MCF7 [17].
